Compounds with a hit are over-represented: about 2.6% of the library has one in this group of screens.
5HT1E ag – activates the human 5-HT1E serotonin receptor | P28566 | CHO 5-HT1E Ga15 NFAT-bla reporter, FRET; 0% DMSO wells, 100% control agonist wells | activation, % at 6 µM | actives 0.69% (n = 65,000) | AID 574;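 active means activation above a set limit, the screen-wide mean activation plus 3 SD, cut at about 8.5% in these data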
Target sequence (P28566 whole entry, looked up): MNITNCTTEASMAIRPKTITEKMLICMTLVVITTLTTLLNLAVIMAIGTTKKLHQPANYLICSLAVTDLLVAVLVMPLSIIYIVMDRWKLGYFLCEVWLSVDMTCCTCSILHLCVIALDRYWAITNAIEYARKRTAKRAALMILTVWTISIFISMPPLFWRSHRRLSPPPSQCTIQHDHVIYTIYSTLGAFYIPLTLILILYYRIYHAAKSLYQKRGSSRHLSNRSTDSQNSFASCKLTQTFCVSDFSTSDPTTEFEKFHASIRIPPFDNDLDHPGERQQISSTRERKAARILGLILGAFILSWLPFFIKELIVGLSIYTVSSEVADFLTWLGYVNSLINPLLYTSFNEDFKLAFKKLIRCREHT
HTR1E antagonist – blocks the human 5-HT1E serotonin receptor; P28566; CHO 5-HT1E Ga15 NFAT-bla reporter, FRET, antagonist; inhibition, % at 6 µM; actives 0.99% (n = 65,000); AID 571;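 active means inhibition above a set limit, the mean inhibition across every tested compound plus 3 SD, cut at about 29% in these data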;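 further: signal is the 460 over 535 nm emission ratio of beta-lactamase substrate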
HTR1A agonist – 5-HT1a (human) receptor agonism | P08908 | CHO 5-HT1a Ga15 NFAT-bla reporter, FRET ratio; 0% basal, 100% maximal reference agonist | activation, % at 10 µM | actives 0.56% (n = 65,000) | AID 567;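 active means activation above the screen-wide mean activation plus 3 SD, cut at about 19% in these data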
S1P3 ag – agonists of human S1P3 receptor | actives 0.1% (n = 60,000) | activation, % at 4.5 µM | S1P3 NFAT-BLA reporter cells, agonism, FRET ratio; relative to 1 µM S1P, basal subtracted | Q99500;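 active means activation above the screen-wide mean plus 3 SD, cut at about 4.5% in these data, passing the limit was not always enough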
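Assay system: stable CHO line with human S1P3, Gα16, NFAT-BLA reporter; Detection: FRET β-lactamase substrate fluorescence, excitation 405 nm, 460/535 nm emission ratio, background-subtracted; Read-out: percent activation versus median 1 µM S1P response, basal-subtracted, per plate; Incubation: cells plated overnight, compound 4 h 37 °C, substrate 2 h RT.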
5-HT1A blocker – antagonists of human 5-HT1a serotonin receptor | inhibition, % at 10 µM | actives 0.68% (n = 62,000) | P08908 | AID 612 | CHO 5-HT1a Ga15 NFAT-bla reporter, antagonist mode;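 active means inhibition above the mean of all tested compounds plus 3 SD, cut at about 43% in these data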;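 further: receptor stimulated by 5-CT agonist at 100 nM near EC80; beta-lactamase reporter measured by ratiometric fluorescence of a cleavable substrate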
Large screens that a line does not name were inactive.

COc1ccccc1N(CC(=O)Nc1cc(C)on1)S(=O)(=O)c1cccs1	none
CCOC(=O)C1CCN(CC(=O)Nc2c(C(=O)OC)[nH]c3ccccc23)CC1	none
Cc1ccc(NC(=O)c2oc3ccccc3c2NC(=O)c2ccc3c(c2)OCO3)cc1	none
CC(C)Cn1nc(NS(=O)(=O)c2ccccc2)c2cc3ccccc3nc21	none
CSc1nc2ccc(Nc3nc(N4CCOCC4)nc(N4CCOCC4)n3)cc2s1	HTR1E antagonist 32.8
CCOC(=O)C1CCN(CC(=O)Nc2c(C(=O)OC)[nH]c3ccc(Cl)cc23)CC1	HTR1E antagonist 29
O=C1N2c3ccccc3CCc3cccc(c32)C1(O)C(F)(F)F (stereo not given)	HTR1E antagonist 29.0
O=C(NCCCN1CCN(c2ccc(F)cc2)CC1)c1cccc(N2CCCC2=O)c1	5-HT1A blocker 71.3
COc1ccc2cc3cc(C(=O)NCCN4CCN(c5ccccc5F)CC4)oc3nc2c1	5HT1E ag 16.7, 5-HT1A blocker 70.8
CN(C)c1ccc2c(c1)OC(N)=C(C#N)C2c1cccc(F)c1 (stereo not given)	HTR1E antagonist 75.4
Cc1onc(-c2c(Cl)cccc2Cl)c1C(=O)N1CCc2ccccc21	S1P3 ag 7.4
CC(=O)Nc1ccc(S(=O)(=O)NC(=O)C23CC4CC(CC(C4)C2)C3)cc1	none
CNC(=O)c1cc2c(=O)n3cccc(C)c3nc2n1C	none
CCOC(=O)c1ccc2c(c1)nc(SCc1cn3ccsc3n1)n2CC	none
CCN(CC)S(=O)(=O)c1cc(C(=O)n2cccn2)c(Cl)cc1Cl	none
CCCn1nc(NS(=O)(=O)c2ccccc2)c2cc3ccccc3nc21	HTR1A agonist 24
CCCn1c(=O)c2ccccc2n2c(SCc3c(C(=O)OCC)oc4ccccc34)nnc12	S1P3 ag 12.7
CCOc1ccc(-c2nc(-c3ccncc3)no2)cc1OCC	S1P3 ag 53.9
Cc1cccn2c(=O)c3cc(C#N)c(=O)n(-c4c(C)n(C)n(-c5ccccc5)c4=O)c3nc12	none
O=C(NCc1ccccc1)N(Cc1nc2ccccc2c(=O)[nH]1)C1CCCC1	none
COc1cc(/C=C(/C#N)c2ccc(F)cc2)ccc1OCc1ccc(C(=O)O)o1	none
N#CCCn1c2ccccc2c2nc3ccccc3nc21	HTR1E antagonist 38.3
Cc1ccc(OCCn2c(C)c(/C=N/n3cnnc3)c3ccccc32)cc1	HTR1E antagonist 44.3
Cc1cc(C)n(-c2nc3c(c(=O)n(C)c(=O)n3C)n2Cc2cccc(Br)c2)n1	none
CSc1nc2ccc(NC(=O)C3CC(=O)N(Cc4ccco4)C3)cc2s1 (stereo not given)	none (no result: S1P3 ag)
CCOc1ccccc1NS(=O)(=O)c1ccc(Br)s1	none
N#CC1=C(N)Oc2cc(O)ccc2C1c1ccncc1 (stereo not given)	none
Cc1c(/C=N/n2cnnc2)c2ccccc2n1CCOc1ccc(Cl)cc1	HTR1E antagonist 33.0 (no result: S1P3 ag)
CCOC(=O)c1c(C)nc(-c2ccccc2)nc1NC(=O)CC	5HT1E ag 68
CCOC(=O)N1CCN(C(=O)CN(c2ccc(Cl)c(C(F)(F)F)c2)S(C)(=O)=O)CC1	none (no result: S1P3 ag)
COc1cc([C@@H]2c3cc4c(cc3[C@H](O)[C@H]3COC(=O)[C@H]23)OCO4)cc(OC)c1OC	HTR1E antagonist 73.0 (no result: 5-HT1A blocker)
NC(=O)CN1CCN(c2ccccc2F)CC1	none
O=C(NC1CCCCC1)/C(=N\O)c1ccccn1	none
CN(C)S(=O)(=O)c1ccc(NC(=O)c2cc3ccccc3o2)cc1	HTR1A agonist 20.7
CCCCOc1ncnc2c1[nH]c1ccc(F)cc12	none
Cc1ccc2[nH]c(=O)c(N3CCOCC3)c(-c3ccccc3)c2c1	5-HT1A blocker 52
O=C(COC(=O)CCC1CCCC1)Nc1ccc(Cl)cn1	5HT1E ag 59.0
Cc1sc2ncn(CC(=O)OC(C)C(=O)NC(C)(C)C)c(=O)c2c1C (stereo not given)	HTR1A agonist 97.6 (no result: S1P3 ag)
CC1CC(C)CN(Cc2nc(N)nc(Nc3ccc4ccccc4c3)n2)C1 (stereo not given)	none
Cc1ccc(S(=O)(=O)Nc2cccc3ncccc23)s1	HTR1E antagonist 81.0, 5-HT1A blocker 64.2
C=CCc1ccccc1OCC(O)CN(C(C)C)C(C)C (stereo not given)	5HT1E ag 19.3
CCOC(=O)c1[nH]c(C)c(C(=O)Nc2cc(OC)ccc2OC)c1C	HTR1E antagonist 49
N#Cc1cc2c(=O)n3ccccc3nc2n(CCCn2ccnc2)c1=N	none
N#C/C(=C/c1ccc(N2CCCCCC2)o1)c1ccc(F)cc1	HTR1E antagonist 89.7, 5-HT1A blocker 87.3
CCCn1c(=O)c2ccccc2n2c(SCN3C(=O)c4ccccc4C3=O)nnc12	none
COc1ccc(C(c2nnnn2C2CCCCC2)N2CCN(c3ccccc3)CC2)cc1 (stereo not given)	5-HT1A blocker 51.6
CCOc1ccccc1NC(=O)c1ccccc1-c1nc(-c2ccccc2)no1	5-HT1A blocker 45.6
CCCn1c(SCc2nc(-c3cccs3)no2)nnc1-c1ccncc1	none
CCCOC(=O)c1ccc(Nc2cc(C)nc3ncnn23)cc1	HTR1A agonist 105.1
CC(=O)N1CCc2cc(S(=O)(=O)NCCCN3CCN(Cc4ccccc4)CC3)ccc21	5HT1E ag 34.7 (no result: S1P3 ag)
Cc1cccc(NC(=O)CNc2cc(C)ccc2C)c1	none (no result: S1P3 ag)
C=CCc1ccccc1OCC(O)Cn1ccnc1C (stereo not given)	none
C=CCc1ccccc1OCC(O)CNC (stereo not given)	5HT1E ag 9.4
CCOc1ccccc1OCC(O)CNC (stereo not given)	none
O=C1c2ccccc2C(=O)N1CCCc1nc2ccccc2c(=O)n1-c1cccnc1	none
COc1ccc(C(c2nnnn2Cc2ccccc2)N2CCN(c3ccccc3)CC2)cc1 (stereo not given)	none
CCCn1c2ccccc2c2nc3ccccc3nc21	none
Oc1ccc2ccccc2c1CN1CCN(c2ccccc2F)CC1	5HT1E ag 13.8
O=C(NCc1ccccc1)N1CCN(c2ccccc2F)CC1	none
COc1ccc2nc(SCC(N)=O)[nH]c2c1	none
COc1ccc2sc(C)nc2c1NC(C)=O	none
Cc1cc(-n2c(=O)c(C#N)cc3c(=O)n4cccc(C)c4nc32)no1	HTR1A agonist 49
Cc1ccc(-n2c(=O)c(C#N)cc3c(=O)n4ccccc4nc32)cc1	HTR1A agonist 30
CCOc1ccc(-n2c(SCc3nc(-c4cccs4)no3)nnc2-c2ccncc2)cc1	5-HT1A blocker 50
N#CCCN1CCN(C(=S)c2ccc(-c3cc(Cl)ccc3Cl)o2)CC1	HTR1E antagonist 31.3
Cc1ccc(C(=O)N2CCN(c3cccc(Cl)c3)CC2)cc1C	none
COc1ccc(Cl)cc1NC(=O)c1ccco1	5HT1E ag 22.8
O=C(c1c(Cl)cccc1Cl)N1CCN(c2ccccn2)CC1	none
COc1ccc(Cl)cc1C(=O)Nc1ccc(NC(=O)c2ccco2)cc1	none
O=C(NC(=O)N1CCN(c2ccccc2F)CC1)c1ccccc1	5HT1E ag 18
